M4 PAM – human M4 muscarinic receptor positive allosteric modulators, primary screen, CHO-K1 cells, Fluo-8 calcium fluorescence; Muscarinic acetylcholine receptor M4 (Homo sapiens), P08173; CHO-K1 hM4/Gqi5, ACh EC20; 0% = ACh EC20, 100% = maximal ACh; activation, % at 3 µM; 0.4% of 360,000 active; AID 624126, 2012;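 active = activation above its plate's cutoff, the mean activation of sample wells plus 3 SD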
M5 ag – human M5 muscarinic receptor agonists, primary screen, CHO-K1 cells, Fluo-8 calcium fluorescence; Muscarinic acetylcholine receptor M5 (Homo sapiens), P08912; CHO-K1 hM5 cells; 0% DMSO wells, 100% maximal acetylcholine response; activation, % at 3 µM; 0.19% of 360,000 active; AID 624037, 2012;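 active = activation above the run's mean over test compounds plus 3 SD, cut at about 23% in these data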;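 also: signal is peak over basal fluorescence ratio across the kinetic read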
Target sequence (P08912 whole entry, looked up): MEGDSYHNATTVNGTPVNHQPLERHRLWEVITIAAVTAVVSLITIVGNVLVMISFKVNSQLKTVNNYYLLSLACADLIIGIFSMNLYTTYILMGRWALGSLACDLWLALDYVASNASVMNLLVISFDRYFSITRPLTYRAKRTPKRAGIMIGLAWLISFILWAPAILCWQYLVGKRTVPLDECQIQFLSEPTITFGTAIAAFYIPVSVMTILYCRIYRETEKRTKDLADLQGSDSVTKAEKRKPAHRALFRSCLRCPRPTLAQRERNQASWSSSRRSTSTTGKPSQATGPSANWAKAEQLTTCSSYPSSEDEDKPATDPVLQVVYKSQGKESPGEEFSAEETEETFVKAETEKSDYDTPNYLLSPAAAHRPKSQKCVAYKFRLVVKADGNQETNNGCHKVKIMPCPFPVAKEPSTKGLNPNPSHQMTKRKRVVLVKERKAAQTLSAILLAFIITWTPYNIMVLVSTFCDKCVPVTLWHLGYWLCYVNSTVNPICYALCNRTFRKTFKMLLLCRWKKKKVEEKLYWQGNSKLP
CHRM5 PAM – human M5 muscarinic receptor positive allosteric modulators, primary screen, CHO-K1 cells, Fluo-8 calcium fluorescence; activation, % at 3 µM; CHO-K1 hM5, ACh EC20 PAM; 0% = ACh EC20, 100% = ACh EC100; AID 624038, 2012; Muscarinic acetylcholine receptor M5 (Homo sapiens), P08912; 0.3% of 360,000 active;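 active = activation above the run cutoff, the mean activation of all test compounds plus 3 SD, cut at about 18% in these data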
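System: CHO-K1 hM5 cells. Reagent: acetylcholine, EC20 level. Compound dosing: single dose, 3 µM nominal final test concentration. Timing: Post-acetylcholine fluorescence recording 140 s. Detection: Fluo-8 calcium fluorescence. Read-out: % activation, ACh-normalized. Benchmarks: ACh EC20 and EC100 wells. Repeats: singlicate, one well per test compound.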
CHRM5 antagonist – human M5 muscarinic receptor antagonists, primary screen, CHO cells, Fluo-8 calcium fluorescence; AID 624040, 2012; 0.59% of 360,000 active; CHO-hM5 cells, ACh EC80; inhibition, % at 3 µM; Muscarinic acetylcholine receptor M5 (Homo sapiens), P08912;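 active = inhibition above a per-plate cutoff, the mean of that plate's test compounds plus 3 SD, cut at about 27% in these data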;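 also: 0% = acetylcholine EC80 with DMSO and 100% = DMSO without agonist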
CHRM4 agonist – human M4 muscarinic receptor agonists, primary screen, CHO-K1 cells, Fluo-8 calcium fluorescence | activation, % at 3 µM | CHO-K1 hM4/Gqi5; vehicle 0%, full acetylcholine response 100% | 0.14% of 360,000 active | Muscarinic acetylcholine receptor M4 (Homo sapiens), P08173 | AID 624127, 2012;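 active = activation above the run mean over all test wells plus 3 SD, cut at about 32% in these data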;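 also: peak over basal fluorescence ratio per well then scaled between controls; 0% = DMSO wells and 100% = acetylcholine at EC100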
CHRM4 antagonist – human M4 muscarinic receptor antagonists, primary screen, CHO cells, Fluo-8 calcium fluorescence. Muscarinic acetylcholine receptor M4 (Homo sapiens), P08173. CHO-hM4 cells, ACh EC80. inhibition, % at 3 µM. 0.73% of 360,000 active. AID 624125, 2012;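 active = inhibition above its plate's cutoff, the mean inhibition of sample wells plus 3 SD, cut at about 27% in these data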;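 also: 0% = acetylcholine EC80 with DMSO and 100% = DMSO without agonist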
* = called active by the depositor. Only some compounds are listed: those with a hit (about 1.9% of all), similar ones and a draw of the others.

SMILES	M4 PAM	M5 ag	CHRM5 PAM	CHRM5 antagonist	CHRM4 agonist	CHRM4 antagonist
Nc1nc2ccc(Cl)cc2cc1C(=O)NCCc1ccc(Cl)cc1Cl	5	2	-6	13	4	-4
COc1cc(NC(=O)NC2Cc3ccccc3C2)cc(OC)c1	0	-7	0	-3	1	-3
Clc1ccc(C(CCN2CCCC2)Cc2ccccc2)cc1 (centres undefined)	-19	-8	-18	26	4	32*
NCC/C=C1/c2ccccc2CSc2ccccc21	-14	-13	-43	34*	7	23
COc1ccc(N2CCN(c3ccc(NC(=O)c4ccc5c(c4)OCO5)cc3C#N)CC2)cc1	29*	-2	7	-2	1	-10
O=C(CCC(=O)N1CCN(Cc2ccccc2)CC1)Nc1nnc(C2CCCCC2)s1	0	-2	-4	10	1	2
CC(=O)c1c(N2CCN(c3ccccc3)CC2)nc(=S)n(-c2ccccc2)c1C	-9	-7	4	-4	1	1
CCCn1c(N)c(C(=O)CSc2nnc3ccccn23)c(=O)n(C)c1=O	27*	0	-4	3	2	0
Cn1cc([C@]2(O)C(=O)Nc3ccccc32)c2ccccc21	4	1	-1	-4	3	5
Cc1cc(C(=O)N2CCC(C)CC2)on1	24	1	18*	6	1	9
Cc1cccc(C)c1NC(=O)C(C)Sc1nnc(C)n1CC1CCCO1 (centres undefined)	-3	2	-3	13	0	2
CCC(=O)N(C(=O)CC)N1CCN(c2ccncc2S(=O)(=O)N2CCCCC2)CC1	-7	0	-1	3	5	9
Cc1nn(C)c(C)c1N1C(=O)c2cccc3c(Br)ccc(c23)C1=O	-2	-1	1	4	6	7
CC1CCCCN1CCCNC(=O)C1CCN(c2nc3ccccc3o2)CC1 (centres undefined)	-16	-5	3	0	1	55*
Cc1ccc2nc(C(C)(C)C)c(Cc3cccc(Cl)c3)n2c1	-15	-8	-22	20	-2	27*
COCCCNC(=O)c1ccc(Cn2c(=O)c3ccccc3n(CC(=O)NCCc3ccc(OC)c(OC)c3)c2=O)cc1	7	4	5	2	0	0
CC(c1nc2ccccc2[nH]1)n1c(=O)c(-c2cccnc2)nc2ccccc21 (centres undefined)	5	3	18*	-18	-2	-15
CCS(=O)(=O)c1ccc(O)c(NC(=O)CCCC(=O)O)c1	-3	2	2	-1	0	12
Cc1nnc(SCCn2c(N3CCCC(C)C3)nc3c2c(=O)[nH]c(=O)n3C)s1 (centres undefined)	8	3	19*	-15	1	16
Cc1ccccc1C(=O)N1CCN(c2ccc(NC(=O)CSc3ccc(Cl)cc3)cc2)CC1	-11	4	-16	21	19	27*
O=C(CSS(=O)(=O)O)N1CCN(C(=O)c2ccoc2)CC1	6	-4	3	-3	0	-2
CC(C)Cn1c(N)c(C=O)c(=O)n(C)c1=O	-2	6	18*	2	0	0
Cc1cc(C)cc(N(CCC#N)C(=O)CSC2=Nc3ccccc3C3CC=NN23)c1 (centres undefined)	-5	24*	13	-3	9	5
C[C@@]12C(=O)Nc3ccc(F)cc3C(=O)N1[C@H]1c3ccccc3OC[C@@H]1[C@@H]2c1ccccc1	-15	-10	-39	57*	0	89*
CCC(C)[C@H](NC(=O)N1CC(=O)Nc2ccccc21)C(=O)N1CCC[C@H]1C(=O)O (some centres undefined)	-18	2	-2	7	-2	101*
SMILES	M4 PAM	M5 ag	CHRM5 PAM	CHRM5 antagonist	CHRM4 agonist	CHRM4 antagonist
NC(=O)C(c1ccccc1)C1CCCC1 (centres undefined)	5	-1	-3	-11	1	-1
COc1ccc(CCNC(=O)Cc2ccc(OCc3ccccc3)c(OC)c2[N+](=O)[O-])cc1OCc1ccccc1	1	4	-11	22	4	-3
O=C(Nc1nnc(COc2ccccc2)s1)c1ccco1	16*	0	2	-2	3	-8
COc1ccc(CNC(=O)[C@@H]2CC=C[C@@H]3CCN(Cc4ccc(Cl)c(Cl)c4)C(=O)[C@@H]32)cc1	10	1	-4	9	5	-6
CCS(=O)(=O)c1ncc(Cl)c(C(=O)Nc2ccc(S(=O)(=O)N3CCC(C)CC3)cc2)n1	-11	-7	-10	27	13	47*
CCOC(=O)c1ccccc1-n1c(C)cc(C2N=C(N)Nc3nc4ccccc4n32)c1C (centres undefined)	-16	-7	-22	9	1	60*
CCN(CC)CCN(Cc1cc2cc(C)ccc2[nH]c1=O)C(=S)Nc1ccccc1	-6	52*	-16	46*	1	5
COc1ccc(Oc2nc3c(c(=O)n(C)c(=O)n3C)n2Cc2ccccc2)cc1	30*	-2	12	-6	0	0
C[C@@H]1CN([C@H](C)CO)C(=O)CCCn2cc(nn2)CO[C@H]1CN(C)S(=O)(=O)c1ccc(-c2ccccc2)cc1	6	0	4	-3	0	-8
CN1CCN(c2ccc(CNS(=O)(=O)c3ccc(F)cc3Cl)cc2)CC1	20*	-6	4	1	2	5
CCN(CC(=O)Nc1c(F)cccc1F)C(=O)/C=C/c1ccc(C)cc1	3	-1	2	-3	1	-25
COc1ccc(NC(=O)CN2C(=O)C(=O)N(C3CCCC3)C2=O)c(OC)c1	12	-2	-11	16	1	-16
COc1ccc(CCCN2CCC(CN3CCNC(=O)C3=O)CC2)cc1OC	5	1	0	4	0	-1
NC(=O)c1nsc(C(=O)N(c2cccc(F)c2)C(C(=O)NCC2CCCO2)c2c[nH]c3ccccc23)c1N (centres undefined)	2	-1	-1	8	14	-7
CCOC(=O)N1CCN(c2ncnc3c2cnn3-c2ccc(OC)cc2)CC1	28*	5	0	-9	3	-10

Compound activity from PubChem BioAssay.
